Measured values taken from ChEMBL document CHEMBL5257040, “Discovery of VU2957 (Valiglurax): An mGlu4 Positive Allosteric Modulator Evaluated as a Preclinical Candidate for the Treatment of Parkinson's Disease” (ACS Med Chem Lett, 2019).

Assays:
[1] = Unbound brain-to-plasma concentration ratio in CD-1 mouse at 1 mg/kg,iv and measured upto 24 hrs by LC-MS/MS analysis; assay type: ADME, organism-based; conditions: read-out: K(p,uu,brain)
[2] = Volume of distribution at steady state in CD-1 mouse plasma at 1 mg/kg, iv and measured upto 24 hrs by LC-MS/MS analysis; assay type: ADME, organism-based; conditions: read-out: Vdss
Procedure, shortened: (§1)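 Single-dose iv and oral PK in separate arms: mouse 1 mg/kg iv / 3 mg/kg po, SD rat 0.2/3, beagle 0.5/3, cynomolgus 0.2/3 mg/kg. Plasma parameters (Vss, Tmax, F) are means of two to three animals per species.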

[3] = Cmax in Sprague-Dawley rat at 30 mg/kg, po administered as spray-dried dispersion formulation and measured after 24 hrs by LC-MS/MS analysis; assay type: ADME, organism-based; design: time 24 hrs, dose 30 mg/kg, route po; conditions: in vivo
Procedure, shortened: (§2)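 Rats were dosed orally at 3, 10 and 30 mg/kg with a spray-dried dispersion of the free base and HPMCP-HP55 polymer (25%/75%), in 30% Dexolve. Total plasma Cmax and AUC were measured, N = 3.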

[4] = Oral bioavailability in Sprague-Dawley rat at 3 mg/kg and measured upto 24 hrs by LC-MS/MS analysis; assay type: ADME, organism-based; conditions: in vivo; procedure, shortened: as §1
[5] = Unbound brain-to-plasma concentration ratio in Sprague-Dawley rat at 0.2 mg/kg, iv and measured upto 24 hrs by LC-MS/MS analysis; assay type: ADME, organism-based; conditions: read-out: K(p,uu,brain)
[6] = Clearance in CD-1 mouse plasma at 1 mg/kg, iv and measured upto 24 hrs by LC-MS/MS analysis; assay type: ADME, organism-based
Procedure, shortened: (§3)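 Single intravenous doses: mouse 1 mg/kg, SD rat 0.2 mg/kg, beagle dog 0.5 mg/kg, cynomolgus monkey 0.2 mg/kg. Plasma clearance, Vss and elimination half-life came from the plasma profiles. Values are means of two to three animals.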

[7] = Genotoxicity in Salmonella typhimurium TA98 by Ames test; assay type: toxicity; conditions: salmonella enterica subsp. enterica serovar typhimurium
Procedure, shortened: (§4)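 Ames bacterial reverse mutation test in strains TA98 and […], run with and without S9 metabolic activation.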

[8] = Elimination half life in CD-1 mouse plasma at 1 mg/kg, iv and measured upto 24 hrs by LC-MS/MS analysis; assay type: ADME, organism-based; conditions: read-out: beta t1/2 (converted); procedure, shortened: as §3
Kir2.1 = Kir2.1 (Homo sapiens, UniProt Q7Z4S6); assay: Inhibition of Kir2.1 (unknown origin) at 10 uM; assay type: toxicity
Chain of Kir2.1 (Q7Z4S6 whole entry): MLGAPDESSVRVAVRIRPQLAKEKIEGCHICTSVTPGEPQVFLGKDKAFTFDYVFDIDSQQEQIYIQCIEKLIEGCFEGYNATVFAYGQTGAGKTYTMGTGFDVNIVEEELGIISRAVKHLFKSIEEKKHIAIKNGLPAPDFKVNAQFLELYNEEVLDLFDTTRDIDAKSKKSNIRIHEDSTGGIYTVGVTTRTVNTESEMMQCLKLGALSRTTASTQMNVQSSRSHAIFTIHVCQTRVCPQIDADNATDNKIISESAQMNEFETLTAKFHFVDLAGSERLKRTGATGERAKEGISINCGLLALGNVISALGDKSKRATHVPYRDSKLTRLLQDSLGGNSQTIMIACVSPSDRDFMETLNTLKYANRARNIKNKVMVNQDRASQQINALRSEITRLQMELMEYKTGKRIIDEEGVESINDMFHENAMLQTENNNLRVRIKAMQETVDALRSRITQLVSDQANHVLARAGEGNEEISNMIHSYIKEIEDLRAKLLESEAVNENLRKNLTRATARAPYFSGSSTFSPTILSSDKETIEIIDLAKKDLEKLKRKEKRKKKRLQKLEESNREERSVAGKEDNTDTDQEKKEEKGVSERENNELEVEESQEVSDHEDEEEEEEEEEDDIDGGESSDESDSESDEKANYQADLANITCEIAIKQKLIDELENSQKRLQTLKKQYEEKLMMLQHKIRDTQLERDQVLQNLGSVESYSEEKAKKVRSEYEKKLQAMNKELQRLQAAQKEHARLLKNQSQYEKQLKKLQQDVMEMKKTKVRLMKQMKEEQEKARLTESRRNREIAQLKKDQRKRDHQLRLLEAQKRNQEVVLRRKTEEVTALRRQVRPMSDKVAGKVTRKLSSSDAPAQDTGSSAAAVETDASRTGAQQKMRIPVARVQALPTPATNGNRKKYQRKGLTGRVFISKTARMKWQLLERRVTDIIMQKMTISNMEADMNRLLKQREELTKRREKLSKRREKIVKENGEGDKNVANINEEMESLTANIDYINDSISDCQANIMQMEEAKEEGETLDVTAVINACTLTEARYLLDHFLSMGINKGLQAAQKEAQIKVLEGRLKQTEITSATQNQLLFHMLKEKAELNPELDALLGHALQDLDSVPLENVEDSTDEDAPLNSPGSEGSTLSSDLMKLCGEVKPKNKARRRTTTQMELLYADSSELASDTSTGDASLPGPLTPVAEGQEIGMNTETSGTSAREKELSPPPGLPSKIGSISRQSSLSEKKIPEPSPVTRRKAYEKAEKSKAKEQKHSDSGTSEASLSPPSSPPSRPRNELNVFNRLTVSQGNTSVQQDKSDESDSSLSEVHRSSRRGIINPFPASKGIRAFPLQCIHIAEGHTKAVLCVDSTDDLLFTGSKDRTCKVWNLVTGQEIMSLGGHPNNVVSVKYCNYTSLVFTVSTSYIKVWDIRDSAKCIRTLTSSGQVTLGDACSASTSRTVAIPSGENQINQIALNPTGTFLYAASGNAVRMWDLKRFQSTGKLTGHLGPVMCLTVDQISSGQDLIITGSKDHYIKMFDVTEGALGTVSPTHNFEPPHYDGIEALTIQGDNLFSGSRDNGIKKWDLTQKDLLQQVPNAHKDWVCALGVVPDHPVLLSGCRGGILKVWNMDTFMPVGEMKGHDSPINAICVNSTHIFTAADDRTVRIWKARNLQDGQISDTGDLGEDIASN
Procedure, shortened: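 Cardiac ion channel electrophysiology (functional EP) panel, with percent inhibition measured at 10 μM.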

[9] = Tmax in Cynomolgus monkey at 3 mg/kg, po and measured upto 24 hrs by LC-MS/MS analysis; assay type: ADME, organism-based, Macaca fascicularis; conditions: in vivo; procedure, shortened: as §1
[10] = Protein binding in mouse plasma assessed as fraction unbound incubated for 4 hrs by equilibrium dialysis based LC/MS/MS analysis; assay type: ADME, cell-free
[11] = Brain to plasma permeability coefficient, Kp in CD-1 mouse plasma at 1 mg/kg,iv and measured upto 24 hrs by LC-MS/MS analysis; assay type: ADME, organism-based
Procedure, shortened: (§5)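 Total brain to total plasma partition coefficient (Kp) measured in mouse, SD rat and cynomolgus monkey. The unbound ratio (Kp,uu) was corrected with brain homogenate binding. Values are means of two to three animals.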

[12] = Drug uptake in cerebrospinal fluid of haloperidol-induced catalepsy Sprague-Dawley rat model at 0.3 to 30 mg/kg,po; assay type: ADME, organism-based; conditions: in vivo, dose 0.3-30 mg/kg, read-out: Ct
Procedure, shortened: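 Rats were given haloperidol 1.5 mg/kg i.p. to induce catalepsy and dosed orally at 0.3–30 mg/kg, N = 8–10 per group. Total plasma and CSF concentrations were measured alongside the catalepsy read-out. Satellite rats were used for PK in the time-course study.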

[13] = biological target: Metabotropic glutamate receptor 1 (Rattus norvegicus, UniProt P23385); assay: Positive allosteric modulator activity at rat mGlu1 in human HEK cells assessed assessed as increase in calcium flux preincubated for 2.5 mins followed by gluatamate addition by Fluo-4 AM dye based calcium mobilization assay; assay type: cell-based
Cytochrome P450 1A2 = Cytochrome P450 1A2 (Homo sapiens, UniProt P05177); assay: Induction of CYP1A2 in human hepatocytes; assay type: ADME, cell-based
Chain of Cytochrome P450 1A2 (P05177 whole entry): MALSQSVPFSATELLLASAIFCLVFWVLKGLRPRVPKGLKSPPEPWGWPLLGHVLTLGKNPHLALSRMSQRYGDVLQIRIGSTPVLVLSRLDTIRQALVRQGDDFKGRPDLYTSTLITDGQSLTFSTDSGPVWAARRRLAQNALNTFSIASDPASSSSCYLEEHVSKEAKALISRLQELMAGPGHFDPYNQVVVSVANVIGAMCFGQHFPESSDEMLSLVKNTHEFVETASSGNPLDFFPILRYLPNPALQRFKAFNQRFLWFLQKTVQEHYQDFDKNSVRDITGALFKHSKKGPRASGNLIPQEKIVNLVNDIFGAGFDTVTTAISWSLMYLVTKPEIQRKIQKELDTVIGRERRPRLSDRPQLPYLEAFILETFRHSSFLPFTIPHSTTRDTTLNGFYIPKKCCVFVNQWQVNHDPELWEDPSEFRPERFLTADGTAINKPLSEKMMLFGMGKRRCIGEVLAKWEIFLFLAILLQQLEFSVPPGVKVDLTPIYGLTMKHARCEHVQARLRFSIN
Procedure, shortened: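 CYP1A2, 2B6 and 3A4 induction measured in human hepatocytes.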

[14] = Genotoxicity in Salmonella typhimurium […] by Ames test; assay type: toxicity; conditions: salmonella enterica subsp. enterica serovar typhimurium; procedure, shortened: as §4
P-gp (ABCB1) = P-gp (ABCB1) (Homo sapiens, UniProt P08183); assay: Substrate activity at human P-gp assessed as efflux ratio; assay type: ADME; conditions: not told
Chain of P-gp (ABCB1) (P08183 whole entry): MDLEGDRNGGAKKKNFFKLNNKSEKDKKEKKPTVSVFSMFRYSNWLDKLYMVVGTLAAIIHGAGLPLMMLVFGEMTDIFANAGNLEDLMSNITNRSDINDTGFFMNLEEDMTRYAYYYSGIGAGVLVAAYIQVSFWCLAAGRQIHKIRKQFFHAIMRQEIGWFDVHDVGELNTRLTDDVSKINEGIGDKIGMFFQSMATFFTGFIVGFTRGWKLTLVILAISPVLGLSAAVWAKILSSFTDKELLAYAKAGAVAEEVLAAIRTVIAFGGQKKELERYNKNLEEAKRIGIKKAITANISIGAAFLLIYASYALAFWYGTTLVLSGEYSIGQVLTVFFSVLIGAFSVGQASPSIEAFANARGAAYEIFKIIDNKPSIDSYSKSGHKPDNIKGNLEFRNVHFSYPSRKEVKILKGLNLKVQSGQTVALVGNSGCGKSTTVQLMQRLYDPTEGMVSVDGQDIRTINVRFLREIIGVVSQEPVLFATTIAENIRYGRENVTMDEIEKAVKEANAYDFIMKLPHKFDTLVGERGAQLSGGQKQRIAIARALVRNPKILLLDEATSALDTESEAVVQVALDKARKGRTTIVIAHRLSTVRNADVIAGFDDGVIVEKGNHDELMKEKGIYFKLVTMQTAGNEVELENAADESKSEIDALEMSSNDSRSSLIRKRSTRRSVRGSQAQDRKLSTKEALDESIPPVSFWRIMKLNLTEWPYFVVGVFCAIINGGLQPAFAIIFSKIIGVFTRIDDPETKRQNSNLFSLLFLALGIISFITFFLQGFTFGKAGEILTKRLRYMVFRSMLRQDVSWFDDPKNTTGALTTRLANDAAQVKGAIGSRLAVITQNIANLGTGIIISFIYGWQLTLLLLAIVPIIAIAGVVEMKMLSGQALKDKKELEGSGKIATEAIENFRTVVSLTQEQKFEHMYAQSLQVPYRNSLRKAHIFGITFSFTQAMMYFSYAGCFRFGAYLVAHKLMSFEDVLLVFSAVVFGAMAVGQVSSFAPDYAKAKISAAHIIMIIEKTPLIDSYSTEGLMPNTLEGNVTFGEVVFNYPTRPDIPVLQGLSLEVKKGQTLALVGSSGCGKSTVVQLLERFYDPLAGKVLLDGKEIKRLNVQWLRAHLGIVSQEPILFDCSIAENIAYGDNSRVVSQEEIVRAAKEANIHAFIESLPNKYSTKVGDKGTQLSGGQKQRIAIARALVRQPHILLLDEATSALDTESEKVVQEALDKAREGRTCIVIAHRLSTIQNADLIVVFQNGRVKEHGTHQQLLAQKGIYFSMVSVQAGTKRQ

[15] = Brain to plasma permeability coefficient, Kp in Sprague-Dawley rat at 0.2 mg/kg, iv and measured upto 24 hrs by LC-MS/MS analysis; assay type: ADME, organism-based; procedure, shortened: as §5
[16] = Protein binding in rat plasma assessed as fraction unbound incubated for 4 hrs by equilibrium dialysis based LC/MS/MS analysis; assay type: ADME, cell-free
[17] = biological target: Metabotropic glutamate receptor 6 (Homo sapiens, UniProt O15303); assay: Positive allosteric modulator activity at human mGlu6 in human HEK cells co-expressing […] assessed as increase in by thallium flux preincubated for 2.5 mins followed by gluatamate addition by thallium flux assay; assay type: cell-based
Chain of Metabotropic glutamate receptor 6 (O15303 whole entry): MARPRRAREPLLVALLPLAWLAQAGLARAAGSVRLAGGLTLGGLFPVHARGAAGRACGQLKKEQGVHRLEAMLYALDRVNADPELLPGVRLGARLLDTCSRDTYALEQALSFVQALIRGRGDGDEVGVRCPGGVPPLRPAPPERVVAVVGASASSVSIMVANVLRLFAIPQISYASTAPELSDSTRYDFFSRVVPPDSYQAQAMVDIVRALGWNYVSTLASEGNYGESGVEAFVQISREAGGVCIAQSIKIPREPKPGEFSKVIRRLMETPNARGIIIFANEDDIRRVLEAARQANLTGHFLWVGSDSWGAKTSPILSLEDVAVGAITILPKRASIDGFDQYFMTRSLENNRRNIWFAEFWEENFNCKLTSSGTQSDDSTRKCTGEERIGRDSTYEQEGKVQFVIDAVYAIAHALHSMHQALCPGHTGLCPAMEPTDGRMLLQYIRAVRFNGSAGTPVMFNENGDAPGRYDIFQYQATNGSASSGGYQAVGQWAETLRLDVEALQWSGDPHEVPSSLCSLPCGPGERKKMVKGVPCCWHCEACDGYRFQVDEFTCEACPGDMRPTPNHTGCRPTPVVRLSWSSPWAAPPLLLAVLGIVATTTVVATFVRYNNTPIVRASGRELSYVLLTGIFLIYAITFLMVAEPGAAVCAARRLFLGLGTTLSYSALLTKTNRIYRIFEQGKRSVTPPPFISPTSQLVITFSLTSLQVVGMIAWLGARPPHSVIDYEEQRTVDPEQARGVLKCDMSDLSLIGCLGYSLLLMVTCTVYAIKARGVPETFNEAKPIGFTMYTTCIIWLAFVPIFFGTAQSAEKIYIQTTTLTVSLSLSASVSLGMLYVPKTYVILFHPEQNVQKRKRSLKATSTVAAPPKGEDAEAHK

Cytochrome P450 3A4 = Cytochrome P450 3A4 (Homo sapiens, UniProt P08684); assay: Inhibition of CYP3A4 in human liver microsomes using midazolam as substrate preincubated for 15 mins followed by NADPH addition and measured after 8 mins by LC/MS/MS analysis; assay type: ADME, Microsome
Chain of Cytochrome P450 3A4 (P08684 whole entry): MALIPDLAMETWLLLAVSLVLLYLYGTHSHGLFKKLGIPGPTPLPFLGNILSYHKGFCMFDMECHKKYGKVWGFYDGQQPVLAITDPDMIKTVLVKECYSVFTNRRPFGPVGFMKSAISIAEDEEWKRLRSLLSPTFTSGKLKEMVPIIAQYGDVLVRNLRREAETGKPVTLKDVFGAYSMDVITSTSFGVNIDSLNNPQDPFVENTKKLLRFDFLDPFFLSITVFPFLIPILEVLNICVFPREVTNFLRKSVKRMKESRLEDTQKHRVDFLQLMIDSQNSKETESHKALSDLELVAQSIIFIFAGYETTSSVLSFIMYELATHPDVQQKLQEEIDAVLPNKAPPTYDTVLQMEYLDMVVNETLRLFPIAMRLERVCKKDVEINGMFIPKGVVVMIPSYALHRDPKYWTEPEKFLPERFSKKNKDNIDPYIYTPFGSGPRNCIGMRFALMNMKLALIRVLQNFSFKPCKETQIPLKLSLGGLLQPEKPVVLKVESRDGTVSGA

[18] = AUC in Sprague-Dawley rat at 30 mg/kg, po administered as spray-dried dispersion formulation and measured after 24 hrs by LC-MS/MS analysis; assay type: ADME, organism-based; design: dose 30 mg/kg, time 24 hrs, route po; conditions: in vivo; procedure, shortened: as §2
Rattus norvegicus = assay: Reversal of haloperidol-induced catalepsy Sprague-Dawley rat model assessed as minimum effective dose administered orally; assay type: functional; conditions: route po, read-out: MED
Procedure, shortened: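 Sprague-Dawley rats received haloperidol 1.5 mg/kg i.p. to induce catalepsy, with the compound dosed orally at 0.3–30 mg/kg. Groups were 8–10 rats and compared with vehicle + haloperidol (p < 0.05). MED = lowest oral dose giving significant reversal.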

[19] = Oral bioavailability in Cynomolgus monkey at 3 mg/kg administered as spray-dried dispersion formulation and measured upto 24 hrs by LC-MS/MS analysis; assay type: ADME, organism-based, Macaca fascicularis; conditions: in vivo
Procedure, shortened: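 Cynomolgus oral dosing used a spray-dried dispersion of the compound with HPMCP-HP55 polymer at a 25%/75% drug-to-polymer ratio. Oral bioavailability (%F) was determined from plasma exposure.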

[20] = Oral bioavailability in Beagle dog at 3 mg/kg and measured upto 24 hrs by LC-MS/MS analysis; assay type: ADME, organism-based, Canis lupus familiaris; conditions: in vivo; procedure, shortened: as §1
[21] = Genotoxicity in Salmonella typhimurium […] in presence of S9 fraction by Ames test; assay type: toxicity, subcellular; conditions: salmonella enterica subsp. enterica serovar typhimurium; procedure, shortened: as §4
[22] = Protein binding in dog plasma assessed as fraction unbound incubated for 4 hrs by equilibrium dialysis based LC/MS/MS analysis; assay type: ADME, cell-free, Canis lupus familiaris
[23] = Elimination half life in Sprague-Dawley rat at 0.2 mg/kg, iv and measured upto 24 hrs by LC-MS/MS analysis; assay type: ADME, organism-based; conditions: in vivo, read-out: beta t1/2 (converted); procedure, shortened: as §3
[24] = AUC (0 to infinity) in Beagle dog at 3 mg/kg, po and measured upto 24 hrs by LC-MS/MS analysis; assay type: ADME, organism-based, Canis lupus familiaris; design: time < 24 hrs, dose 3 mg/kg, route po; conditions: in vivo
Procedure, shortened: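 Single oral 3 mg/kg dose in mouse, SD rat, beagle dog and cynomolgus monkey. Total plasma exposure after the oral dose gave Cmax, Tmax, AUC0-inf and F. Values are means of two to three animals.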

[25] = Solubility of compound in FaSSIF; assay type: ADME
[26] = Protein binding in human plasma assessed as fraction unbound incubated for 4 hrs by equilibrium dialysis based LC/MS/MS analysis; assay type: ADME, cell-free
[27] = AUC in Sprague-Dawley rat at 10 mg/kg, po administered as spray-dried dispersion formulation and measured after 24 hrs by LC-MS/MS analysis; assay type: ADME, organism-based; design: dose 10 mg/kg, time 24 hrs, route po; conditions: in vivo; procedure, shortened: as §2

Kp uu at 24 h [1]: 0.16
Vd [2]: 9.93 L/kg
Cmax [3]: 6.05 µM
bioavailability [4]: 100%
Kp uu at 24 h [5]: 0.09
clearance [6]: 78.3 mL/min/kg
half-life [8]: 2.98 h
Tmax [9]: 6 h
fraction unbound at 4 h [10]: 0.015
Kp at 24 h [11]: 0.78
EC50 [13]: > 10 µM
Activity (Cytochrome P450 1A2): Not Active
efflux ratio (P-gp (ABCB1)): 1.3
Kp at 24 h [15]: 1.51
fraction unbound at 4 h [16]: 0.01
EC50 [17]: > 10 µM
IC50 (Cytochrome P450 3A4): > 30 µM
AUC at 24 h [18]: 83.9 µM·h
bioavailability [19]: 58%
bioavailability [20]: 37.5%
fraction unbound at 4 h [22]: 0.014
half-life [23]: 1.05 h
AUC(0-inf) [24]: 1.82 µM·h
solubility [25]: < 5 µg/mL
fraction unbound at 4 h [26]: 0.016
AUC at 24 h [27]: 23.7 µM·h
SMILES: FC(F)(F)c1nccc2cc(Nc3n[nH]c4ncccc34)ccc12
Activity [7]: Non-Toxic
inhibition at 10 µM (Kir2.1): < 50%
concentration [12]: 0.148 µM
Activity [14]: Non-Toxic
minimal effective dose (Rattus norvegicus): 1 mg/kg
Activity [21]: Non-Toxic
